Test results as given in ChEMBL document CHEMBL1155246, “Synthesis, antioxidant properties and radioprotective effects of new benzothiazoles and thiadiazoles” (Bioorg Med Chem, 2009).

Experiments:
[1] = test system: Radical scavenging activity; experiment: Antioxidant activity assessed as DPPH free radical scavenging activity by UV spectroscopic method; format: functional
[2] = Antioxidant activity assessed as ABTS free radical scavenging activity by radical cation discoloration assay; format: functional
Outline: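 ABTS radical cation made by mixing aqueous 7.0 mM ABTS with potassium persulfate to 3.5 mM final and holding overnight in the dark. It was diluted with ethanol to an initial A734 of 0.70 at 30 °C. Test compound was added at several concentrations. Absorbance at 734 nm was read at 0, 0.5 and 1 min, then every 5 min to steady state. IC50 was taken as the concentration giving 50% reduction of the radical cation.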

Mus musculus [3] = experiment: Radioprotective activity against gamma radiation-induced toxicity in Swiss CD1 mouse assessed as survival at 368 mg/kg, ip administered 90 mins before 10.2 Gy irradiation measured after 30 days; format: functional; conditions: Swiss CD1, light or radiation study, route intraperitoneal
Outline: (§1)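 Male six-week-old Swiss CD1 mice, 10 per group; compound in Mygliol 812 given ip (20 ml/kg) at maximum tolerated dose (1/2 LD50tox/48H) 90 min before 60Co gamma irradiation (300 mGy/min) at 8.2 Gy (LD99.9/30days) or 10.2 Gy; survival percentage at day 30.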

Mus musculus [4] = experiment: Radioprotective activity against gamma radiation-induced toxicity in Swiss CD1 mouse assessed as survival at 368 mg/kg, ip administered 90 mins before 8.2 Gy irradiation measured after 30 days; format: functional; conditions: Swiss CD1, light or radiation study, route intraperitoneal; outline: as §1
[5] = Acute toxicity in Swiss CD1 mouse assessed as lethality after 48 hrs; format: organism-based; conditions: in vivo
Outline: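 Male six-week-old Swiss CD1 mice; compound given intraperitoneally at different concentrations; deaths counted at 48 h to derive LD50tox/48H, the concentration killing 50% of animals.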

Mus musculus [6] = experiment: Radioprotective activity against gamma radiation-induced toxicity in Swiss CD1 mouse assessed as survival at 340 mg/kg, ip administered 90 mins before 8.2 Gy irradiation measured after 30 days; format: functional; conditions: Swiss CD1, light or radiation study, route intraperitoneal; outline: as §1
Mus musculus [7] = experiment: Radioprotective activity against gamma radiation-induced toxicity in Swiss CD1 mouse assessed as survival at 340 mg/kg, ip administered 90 mins before 10.2 Gy irradiation measured after 30 days; format: functional; conditions: Swiss CD1, light or radiation study, route intraperitoneal; outline: as §1
Mus musculus [8] = experiment: Radioprotective activity against gamma radiation-induced toxicity in Swiss CD1 mouse assessed as survival at 308 mg/kg, ip administered 90 mins before 8.2 Gy irradiation measured after 30 days; format: functional; conditions: Swiss CD1, light or radiation study, route intraperitoneal; outline: as §1
Mus musculus [9] = experiment: Radioprotective activity against gamma radiation-induced toxicity in Swiss CD1 mouse assessed as survival at 308 mg/kg, ip administered 90 mins before 10.2 Gy irradiation measured after 30 days; format: functional; conditions: Swiss CD1, light or radiation study, route intraperitoneal; outline: as §1
Mus musculus [10] = experiment: Radioprotective activity against gamma radiation-induced toxicity in Swiss CD1 mouse assessed as survival at 260 mg/kg, ip administered 90 mins before 8.2 Gy irradiation measured after 30 days; format: functional; conditions: Swiss CD1, light or radiation study, route intraperitoneal; outline: as §1
Mus musculus [11] = experiment: Radioprotective activity against gamma radiation-induced toxicity in Swiss CD1 mouse assessed as survival at 260 mg/kg, ip administered 90 mins before 10.2 Gy irradiation measured after 30 days; format: functional; conditions: Swiss CD1, light or radiation study, route intraperitoneal; outline: as §1
Mus musculus [12] = experiment: Radioprotective activity against gamma radiation-induced toxicity in B6D2F1 mouse assessed as survival at 260 mg/kg, ip administered 15 mins before 8.8 Gy irradiation measured after 30 days; format: functional; conditions: B6D2F1, light or radiation study, route intraperitoneal
Mus musculus [13] = experiment: Radioprotective activity against gamma radiation-induced toxicity in B6D2F1 mouse assessed as survival at 260 mg/kg, ip administered 15 mins before 10.8 Gy irradiation measured after 30 days; format: functional; conditions: B6D2F1, light or radiation study, route intraperitoneal
Mus musculus [14] = experiment: Radioprotective activity against gamma radiation-induced toxicity in Swiss CD1 mouse assessed as survival at 349 mg/kg, ip administered 90 mins before 8.2 Gy irradiation measured after 30 days; format: functional; conditions: Swiss CD1, light or radiation study, route intraperitoneal; outline: as §1
Mus musculus [15] = experiment: Radioprotective activity against gamma radiation-induced toxicity in Swiss CD1 mouse assessed as survival at 349 mg/kg, ip administered 90 mins before 10.2 Gy irradiation measured after 30 days; format: functional; conditions: Swiss CD1, light or radiation study, route intraperitoneal; outline: as §1
Mus musculus [16] = experiment: Radioprotective activity against gamma radiation-induced toxicity in B6D2F1 mouse assessed as survival at 480 mg/kg, ip administered 15 mins before 8.8 Gy irradiation measured after 30 days; format: functional; conditions: B6D2F1, light or radiation study, route intraperitoneal
Mus musculus [17] = experiment: Radioprotective activity against gamma radiation-induced toxicity in Swiss CD1 mouse assessed as survival at 480 mg/kg, ip administered 90 mins before 8.2 Gy irradiation measured after 30 days; format: functional; conditions: Swiss CD1, light or radiation study, route intraperitoneal; outline: as §1
Mus musculus [18] = experiment: Radioprotective activity against gamma radiation-induced toxicity in B6D2F1 mouse assessed as survival at 240 mg/kg, ip administered 15 mins before 8.8 Gy irradiation measured after 30 days; format: functional; conditions: B6D2F1, light or radiation study, route intraperitoneal
Mus musculus [19] = experiment: Radioprotective activity against gamma radiation-induced toxicity in Swiss CD1 mouse assessed as survival at 480 mg/kg, ip administered 90 mins before 10.2 Gy irradiation measured after 30 days; format: functional; conditions: Swiss CD1, light or radiation study, route intraperitoneal; outline: as §1
Mus musculus [20] = experiment: Radioprotective activity against gamma radiation-induced toxicity in Swiss CD1 mouse assessed as survival at 400 mg/kg, ip administered 90 mins before 10.2 Gy irradiation measured after 30 days; format: functional; conditions: Swiss CD1, light or radiation study, route intraperitoneal; outline: as §1
Mus musculus [21] = experiment: Radioprotective activity against gamma radiation-induced toxicity in B6D2F1 mouse assessed as survival at 400 mg/kg, ip administered 15 mins before 8.8 Gy irradiation measured after 30 days; format: functional; conditions: B6D2F1, light or radiation study, route intraperitoneal
Mus musculus [22] = experiment: Radioprotective activity against gamma radiation-induced toxicity in B6D2F1 mouse assessed as survival at 400 mg/kg, ip administered 15 mins before 10.8 Gy irradiation measured after 30 days; format: functional; conditions: B6D2F1, light or radiation study, route intraperitoneal
Mus musculus [23] = experiment: Radioprotective activity against gamma radiation-induced toxicity in Swiss CD1 mouse assessed as survival at 400 mg/kg, ip administered 90 mins before 8.2 Gy irradiation measured after 30 days; format: functional; conditions: Swiss CD1, light or radiation study, route intraperitoneal; outline: as §1

N=c1sc2ccccc2n1CCO
IC50 [1]: > 4000 µM

CCSc1nn(CCSS(=O)(=O)O)c(=N)s1
IC50 ([2]; read-out: IC50): 8.32 µM

CCOc1ccc2nc(N)sc2c1
IC50 [1]: > 4000 µM

Cc1ccc2c(c1)sc(=N)n2CCO
IC50 [1]: > 4000 µM

CCOc1ccc2c(c1)sc(=N)n2CCSS(=O)(=O)O
IC50 [2]: ND(Insoluble)

CCSc1nnc(NCCS)s1
survival at 368 mg/kg (Mus musculus [3]): 0% | survival at 368 mg/kg (Mus musculus [4]): 0% | IC50 [1]: 110 µM | IC50 ([2]; read-out: IC50): 390 µM | LD50 at 48 h [5]: > 736 mg/kg

CCc1nnc(S)s1
survival at 340 mg/kg (Mus musculus [6]): 30% | IC50 [1]: 84 µM | IC50 ([2]; read-out: IC50): 21.3 µM | LD50 at 48 h [5]: > 680 mg/kg | survival at 340 mg/kg (Mus musculus [7]): 0%

Cc1ccc2nc(NCCS)sc2c1
IC50 [1]: 3170 µM | IC50 ([2]; read-out: IC50): 4040 µM

SCCNc1nc2ccccc2s1
survival at 308 mg/kg (Mus musculus [8]): 60% | IC50 [1]: 1390 µM | IC50 ([2]; read-out: IC50): 1520 µM | LD50 at 48 h [5]: > 616 mg/kg | survival at 308 mg/kg (Mus musculus [9]): 0%

CCc1nn(CCSS(=O)(=O)O)c(=N)s1
IC50 ([2]; read-out: IC50): 51.9 µM

CCc1nn(CCO)c(=N)s1
IC50 [1]: 2400 µM

CCSc1nn(CCO)c(=N)s1
IC50 [1]: 3500 µM

CCc1nnc(N)s1
IC50 [1]: > 4000 µM

CCOc1ccc2nc(S)sc2c1
IC50 [1]: 46 µM | IC50 ([2]; read-out: IC50): 88.4 µM

CCC(=O)Nc1nc2ccccc2s1
IC50 [1]: > 4000 µM

Cc1ccc2nc(S)sc2c1
IC50 [1]: 91 µM | survival at 260 mg/kg (Mus musculus [10]): 80% | survival at 260 mg/kg (Mus musculus [11]): 0% | IC50 ([2]; read-out: IC50): 76.7 µM | survival at 260 mg/kg (Mus musculus [12]): 100% | LD50 at 48 h [5]: > 520 mg/kg | survival at 260 mg/kg (Mus musculus [13]): 0%

CCSc1nnc(S)s1
survival at 349 mg/kg (Mus musculus [14]): 0% | IC50 [1]: 53 µM | IC50 ([2]; read-out: IC50): 23.1 µM | LD50 at 48 h [5]: 698 mg/kg | survival at 349 mg/kg (Mus musculus [15]): 0%

N=c1sc2ccccc2n1CCSS(=O)(=O)O
IC50 [2]: ND(Insoluble)

CCc1nn(CCSP(=O)(O)O)c(=N)s1
IC50 ([2]; read-out: IC50): 90.3 µM

CCOc1ccc2c(c1)sc(=N)n2CCO
IC50 [1]: 1400 µM

CCSc1nnc(N)s1
IC50 [1]: > 4000 µM

CCC(=O)Nc1nc2ccc(C)cc2s1
IC50 [1]: > 4000 µM

CCSc1nnc(NC(=O)CC)s1
IC50 [1]: > 4000 µM

Cc1ccc2c(c1)sc(=N)n2CCSS(=O)(=O)O
IC50 [2]: ND(Insoluble)

CCSc1nn(CCSP(=O)(O)O)c(=N)s1
IC50 ([2]; read-out: IC50): 76.9 µM

CCOc1ccc2nc(NC(=O)CC)sc2c1
IC50 [1]: > 4000 µM

CCC(=O)Nc1nnc(CC)s1
IC50 [1]: > 4000 µM

Sc1nc2ccccc2s1 [2-MERCAPTOBENZOTHIAZOLE]
survival at 480 mg/kg (Mus musculus [16]): 100% | IC50 [1]: 92 µM | survival at 480 mg/kg (Mus musculus [17]): 60% | survival at 240 mg/kg (Mus musculus [18]): 90% | survival at 480 mg/kg (Mus musculus [19]): 0% | IC50 ([2]; read-out: IC50): 79.8 µM | LD50 at 48 h [5]: > 960 mg/kg

NCCCNCCSP(=O)(O)O [AMIFOSTINE]
survival at 400 mg/kg (Mus musculus [20]): 20% | survival at 400 mg/kg (Mus musculus [21]): 100% | IC50 [1]: 100 µM | survival at 400 mg/kg (Mus musculus [22]): 60% | survival at 400 mg/kg (Mus musculus [23]): 50% | LD50 at 48 h [5]: 800 mg/kg

O=C1O[C@H]([C@@H](O)CO)C(O)=C1O [ASCORBIC ACID]
IC50 [1]: 20 µM | IC50 ([2]; read-out: IC50): 46.5 µM

N[C@@H](CCC(=O)N[C@@H](CS)C(=O)NCC(=O)O)C(=O)O [GLUTATHIONE]
IC50 [1]: 96 µM

Cc1c(C)c2c(c(C)c1O)CCC(C)(C(=O)O)O2 (stereo not drawn) [TROLOX]
IC50 [1]: 34 µM
